Assays:
[1] = Mouse liver microsome assay; type: in vitro ADME; conditions: for metabolism of the C-4 carboxanilide aromatic ring: microsomal metabolism studies, in words; for CLint scaled at 0.08 uM: female, CD-1, mouse, liver microsomes, pH 7.4
Method in brief: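 Pooled female CD-1 mouse liver microsomes in 0.1 M potassium phosphate (pH 7.4) with EDTA. Test compound (0.08 uM final) incubated with NADPH-regenerating system at 37 °C, shaken, in triplicate. At 0, 0.5, 1, 2 and 4 h, quenched with cold methanol containing 2 μM caffeine internal standard; UPLC-MS. Half-life from the decay slope; CLint scaled with 0.5 mg/mL protein, 45 mg microsome/g liver and 52 g liver/kg.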

[2] = Dose related exposure in the rat; type: in vivo; conditions: data not shown
Ames' assay = type: cell-based

Row | Compound | CLint scaled at 0.08 uM [1] | further results
1 | COc1ccc(NC(=O)[C@H]2c3ccccc3C(=O)N(CC(C)C)[C@@H]2c2cccs2)cc1Cl (racemic) [10b] |  | metabolism of the C-4 carboxanilide aromatic ring [1]: readily demethylated
2 | CC(C)CN1C(=O)c2ccccc2[C@H](C(=O)Nc2cccc(C#N)c2)[C@H]1c1cccs1 (racemic) [10d] | 195 mL/min/kg | metabolism of the C-4 carboxanilide aromatic ring [1]: hydroxylated
3 | CC(C)CN1C(=O)c2ccccc2[C@H](C(=O)Nc2ccc(F)c(C#N)c2)[C@H]1c1ccc(C#N)s1 (racemic) [11l] | 44.7 mL/min/kg | 
4 | CC(C)CN1C(=O)c2ccccc2[C@H](C(=O)Nc2ccc(F)c(C#N)c2)[C@H]1c1cn[nH]c1 (racemic) [11t] | 162 mL/min/kg | 
5 | N#Cc1cc(NC(=O)[C@H]2c3ccccc3C(=O)N(CC(F)(F)F)[C@@H]2c2cn[nH]c2)ccc1F (relative stereo) [13h, (3S*,4S*)-N-(3-Cyano-4-fluorophenyl)-1-oxo-3-(1H-pyrazol-4-yl)-2-(2,2,2-trifluoroethyl)-1,2,3,4-tetrahydroisoquinoline-4-carboxamide] | < 13.5 mL/min/kg | 
6 | N#Cc1cc(NC(=O)[C@H]2c3ccccc3C(=O)N(CC(F)(F)F)[C@@H]2c2cccnc2)ccc1F (relative stereo) [13i, (3S*,4S*)-N-(3-Cyano-4-fluorophenyl)-1-oxo-3-(pyridin-3-yl)-2-(2,2,2-trifluoroethyl)-1,2,3,4-tetrahydroisoquinoline-4-carboxamide] | 33.1 mL/min/kg | dose related exposure [2]: excellent dose related exposure
7 | N#Cc1cc(N)ccc1F [3-cyano-4-fluoroaniline] |  | Ames' assay result (Ames' assay): negative
